Bioassay records: PubChem, several laboratories
Hits are enriched below; roughly 2.9% of the tested compounds scored in any of these assays.
HTRA1 inhibitor = blocks human HTRA1 serine peptidase | Q92743 | recombinant HTRA1, FP-rhodamine activity-based probe, fluorescence polarization | inhibition, % at 5.96 µM | 340,000 compounds, 0.5% hits; in the data active = inhibition above about 36%
TCR-CD3 inh = blocks the human TCR-CD3 interaction. TAMRA-labeled TCR probe fluorescence, biochemical. inhibition, % at 9.4 µM. 360,000 compounds, 0.37% hits. AID 651800; in the data active = inhibition above about 19%;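 note: recombinant mutant TCR 2C K166C tagged with TAMRA read by polarization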
PRMT1 FP inh = blocks human protein arginine methyltransferase 1; Q99873; recombinant PRMT1, activity-based probe fluorescence polarization; inhibition, % at 2.79 µM; 370,000 compounds, 1.3% hits;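 active = inhibition above about 21% made by adding two undisclosed values, limit read from the data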
ATG4B inhibitor = inhibitors of human ATG4B cysteine protease; ATG4B cleavage of LC3-PLA2, NBD-HPC fluorescence, 1 h; inhibition, % at 8.33 µM; AID 504462; Q9Y4P1; 340,000 compounds, 0.51% hits; in the data active = inhibition above about 40%
SIAE primary = inhibitors of human sialic acid acetylesterase SIAE | SIAE FP-Rh probe binding, fluorescence polarization | inhibition, % at 9.66 µM | 370,000 compounds, 0.69% hits;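 active = inhibition above a cutoff: mean of compounds within the control limits plus 3 SD of those, cut at about 17% in these data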
ABHD4 inh = inhibits mouse alpha/beta hydrolase domain 4; purified mABHD4, FP-Rh probe fluorescence polarization; Q8VD66; 370,000 compounds, 0.54% hits; inhibition, % at 8.92 µM;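 active = inhibition exceeding the mean over every tested compound plus 3 SD, cut at about 30% in these data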
Target sequence (Q8VD66 whole entry, looked up, the tested form may be a part): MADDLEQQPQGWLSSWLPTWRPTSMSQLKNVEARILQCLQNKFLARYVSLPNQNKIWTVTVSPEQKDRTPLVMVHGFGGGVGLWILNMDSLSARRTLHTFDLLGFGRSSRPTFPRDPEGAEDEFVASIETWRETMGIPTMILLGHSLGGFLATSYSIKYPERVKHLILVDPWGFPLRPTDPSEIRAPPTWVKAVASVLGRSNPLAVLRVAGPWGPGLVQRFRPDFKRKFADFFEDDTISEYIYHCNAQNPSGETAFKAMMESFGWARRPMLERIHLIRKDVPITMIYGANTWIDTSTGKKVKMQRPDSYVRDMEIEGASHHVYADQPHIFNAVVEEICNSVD
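Test system: mouse ABHD4 enzyme, wild type. Reagent: FP-Rh fluorescent activity-based probe, added after compound pre-incubation. Timing: pre-incubation 45 min, probe exposure 60 min, at 25 °C. Technique: FP readout, ex 525 nm / em 598 nm. Benchmarks: high control S159A mutant with DMSO, low control median of compound wells.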
SIAE inh conf = confirmation of human SIAE inhibitors; shares compounds with SIAE primary; SIAE FP-Rh activity-based probe, fluorescence polarization; inhibition, % at 9.66 µM; 2,300 compounds, 13% hits; AID 1117263;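 active = mean inhibition of the replicates above the hit cutoff set in the primary screen, cut at about 17% in these data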;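 note: inhibitors lower polarization as more probe stays unbound to SIAE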
Each line names hits and unclear results; the compound was inactive in the other large screens (follow-up assays come after a bar, where shown); ! = not confirmed by another sample.

Cn1c(=O)c2cc(S(=O)(=O)N3CCN(Cc4ccccc4)CC3)ccc2n(C)c1=O	none (no result: HTRA1 inhibitor, TCR-CD3 inh, ATG4B inhibitor)
Cc1ccc(S(=O)(=O)NC(=O)c2cc(C)n(C3CC3)c2C)cc1	SIAE primary 24 | SIAE inh conf inactive
O=S(=O)(NCC(Nc1ccc(Cl)cc1)c1ccccc1)c1ccc(Cl)cc1 (configuration not stated)	SIAE primary 19 | SIAE inh conf inactive
CC(COc1cccc(F)c1)CN1CCC(C(O)(c2ccccc2)c2ccccc2)CC1 (configuration not stated)	none (no result: HTRA1 inhibitor, TCR-CD3 inh, ATG4B inhibitor)
CC(=O)c1cc(-c2ccc(Cl)c(C(F)(F)F)c2)c(=O)n2c1CCC2	none (no result: HTRA1 inhibitor, TCR-CD3 inh, ATG4B inhibitor)
CCOC(=O)CN(C(=O)CSc1nnc2c(n1)[nH]c1ccccc12)c1ccccc1	SIAE primary 23 | SIAE inh conf inactive
CCOc1cc(-c2cc(-c3ccc(C)o3)nc(N)c2C#N)ccc1O	none
Cc1ccc(NC(=O)Cn2c(C)cc(C)c(C#N)c2=O)c(Cl)c1	none
Cc1nnc(SCC(=O)NNC(=O)COc2ccc(Cl)cc2)s1	none
COc1ccc2c(Cl)c(C(=O)N/N=C/c3c(C)[nH]c4ccccc34)sc2c1	SIAE primary 23 | SIAE inh conf inactive
Nc1ccc(N=Nc2ccccc2)cc1[N+](=O)[O-]	SIAE primary 18 | SIAE inh conf inactive
O=C1CC(c2ccco2)CC(O)=C1C=Nc1ccccc1-c1ccccc1 (configuration not stated)	SIAE primary 27 | SIAE inh conf inactive
Cc1ccc(OC[C@@H](O)CN2CCC(C(O)(c3ccccc3)c3ccccc3)CC2)cc1	none (no result: HTRA1 inhibitor, TCR-CD3 inh, ATG4B inhibitor)
O=[N+]([O-])c1ccc(S(=O)(=O)Nc2nc3ccccc3nc2Nc2ccccc2)cc1	none (no result: HTRA1 inhibitor)
CS(=O)(=O)N(Cc1ccc(C(=O)NCCSCc2ccco2)cc1)c1ccccc1	SIAE primary 18 | SIAE inh conf inactive
COc1ccc(/C=N/NC(=O)c2cc3cc(OC)c(OC)cc3[nH]2)cc1	none
Cn1cccc1CC(=O)NN=C/C=C\c1ccco1	none (no result: HTRA1 inhibitor, TCR-CD3 inh, ATG4B inhibitor)
O=C(CSc1ccc(-c2ccco2)nn1)Nc1ccccc1	none
CN(C)C1=C(Cl)C(=O)N(c2ccc(Cl)c(Cl)c2)C1=O	SIAE primary 19 | SIAE inh conf inactive
Cc1ccc(CN2CCN(Cc3cc(=O)c4ccccc4[nH]3)CC2CCO)o1 (configuration not stated)	SIAE primary 17 | SIAE inh conf inactive
O=C(O)CC(C(=O)O)c1ccc(OCCCCOc2ccc(C(CC(=O)O)C(=O)O)cc2)cc1 (configuration not stated)	SIAE primary 19 | SIAE inh conf inactive
O=C1CC(N2CCOCC2)C(=O)N1c1cc(Cl)cc(Cl)c1 (configuration not stated)	none
O=C1CCCCC1CCS(=O)(=O)NCc1ccccc1 (configuration not stated)	none (no result: HTRA1 inhibitor, ATG4B inhibitor)
Cc1ccc(P(=O)(CO)c2ccc(C)cc2)cc1	none
O=S1(=O)c2ccc(Br)cc2OC[C@@H](c2ccccc2)N1Cc1cn(CCC2OCCO2)nn1	none (no result: HTRA1 inhibitor, TCR-CD3 inh, ATG4B inhibitor)
N#CC(=C1C=C(Br)C(=NO)C=C1Cl)c1ccc(Cl)cc1	SIAE primary 33 (no result: ATG4B inhibitor) | SIAE inh conf 50
C=C(C)Cn1c(SCC(=O)NN=Cc2c(O)ccc3ccccc23)nnc1-c1ccc(Br)cc1	none (no result: HTRA1 inhibitor, TCR-CD3 inh, ATG4B inhibitor)
Cc1ccc(C2CCC3(CCC(=O)N3CCOC(=O)Nc3ccc(F)cc3)CC2)cc1 (configuration not stated)	SIAE primary 18! (no result: HTRA1 inhibitor, TCR-CD3 inh, ATG4B inhibitor) | SIAE inh conf inactive
CSc1nnc([C@@H](NC(=O)OC(C)(C)C)C(C)C)o1	SIAE primary 18 | SIAE inh conf inactive
COC(=O)[C@]12C[C@H](CC(=O)N3CCCC3)C(=O)N(Cc3ccc(Cl)cc3Cl)C1=C[C@H](C(C)C)O[C@@H]2C1CC1	none (no result: HTRA1 inhibitor, TCR-CD3 inh, ATG4B inhibitor)
COCc1cn([C@H]2C[C@@H]3O[C@H](CO)CC[C@@H]3O[C@@H]2CCc2ccc(-c3ccc(OC)cc3)cc2)nn1	none (no result: HTRA1 inhibitor, TCR-CD3 inh, ATG4B inhibitor)
